Bioassay records from PubChem BioAssay.
Statin myotox sup: suppression of simvastatin myotoxicity; C2C12 myotubes + simvastatin, ATP luminescence, 48 h; scaled: DMSO 0, geranylgeraniol control 100; rescue of ATP level, % at 7.49 µM; 330,000 tested, 0.78% active;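 active = mean ATP rescue above about 67%, or every replicate alone reaching that limit, limit read from the data, passing the limit was not always enough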;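 also: myotubes were challenged with 10 µM simvastatin during compound exposure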
Rtt109 HAT inh: inhibitors of Candida albicans Rtt109/Vps75 histone acetyltransferase. 330,000 tested, 0.16% active. inhibition, % at 34.9 µM. purified Rtt109/Vps75, ThioGlo CoA-SH fluorescence, 4 h;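 active = inhibition of at least 50% in every replicate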
Target sequence (Q5AAJ8 whole entry, looked up): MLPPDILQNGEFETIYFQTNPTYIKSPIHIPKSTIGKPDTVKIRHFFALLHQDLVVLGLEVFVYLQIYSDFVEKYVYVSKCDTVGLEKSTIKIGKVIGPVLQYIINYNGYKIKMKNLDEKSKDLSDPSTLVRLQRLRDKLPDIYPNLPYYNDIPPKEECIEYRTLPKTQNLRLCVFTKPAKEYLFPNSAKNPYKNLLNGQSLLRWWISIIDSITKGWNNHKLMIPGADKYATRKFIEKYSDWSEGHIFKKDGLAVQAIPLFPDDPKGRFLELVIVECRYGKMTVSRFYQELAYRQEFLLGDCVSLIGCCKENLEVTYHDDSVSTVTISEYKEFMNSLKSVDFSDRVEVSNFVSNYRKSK
S100A4 MyoIIA: inhibitors of human S100A4 binding to myosin IIA peptide. P26447. inhibition, % at 10.7 µM. AID 652163. S100A4/TAMRA-MyoIIA peptide fluorescence polarization. 360,000 tested, 0.14% active;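 active = mean inhibition of at least 70% across replicates, with every replicate also reaching that level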
Target sequence (P26447 whole entry, looked up): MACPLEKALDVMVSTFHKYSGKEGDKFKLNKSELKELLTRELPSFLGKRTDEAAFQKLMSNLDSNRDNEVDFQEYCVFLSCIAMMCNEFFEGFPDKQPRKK
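Material: S100A4 monomer (human). Medium: Calcium-containing HEPES buffer, pH 7.2. Probe or stimulus: labelled myosin peptide probe, 5 nM. Compound dosing: one concentration per compound. Timing: polarization read 5 min after assay mix addition, stable 5–60 min. Benchmarks: DMSO as neutral control, TFP as positive control.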
ERAP1 inh: blocks human ERAP1 aminopeptidase activity; recombinant ERAP1, Leu-AMC fluorescence, 60 min; inhibition, % at 10.7 µM; 340,000 tested, 0.15% active; AID 652197;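 active = mean replicate inhibition of at least 30%, or all replicates individually reaching that 30% level; inactive = mean below 30% and not every replicate reaching it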
PGC1a acetyl inh: PGC1a acetylation modulation, inhibitor mode. U2OS PGC1a acetylation, AlphaScreen anti-acetyl-lysine; with virally co-expressed GCN5 acetyltransferase. 350,000 tested, 0.17% active. inhibition, % at 15.6 µM. AID 651687;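 active = every replicate shows inhibition of at least 40%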
Numbers stand for hits; - = inactive; . = no result given; ! = not confirmed by another sample. Compounds with a hit are over-represented: about 0.98% of the library has one in this group of screens.

SMILES	Statin myotox sup	Rtt109 HAT inh	S100A4 MyoIIA	ERAP1 inh	PGC1a acetyl inh
N#Cc1c(NC(=O)c2cccc(S(=O)(=O)Nc3ccc(C(=O)O)cc3)c2)sc2c1CCCC2	-	-	-	43	-
COc1ccc(NC(=O)N(C)C[C@H]2Oc3c(NS(=O)(=O)c4cccs4)cccc3C(=O)N([C@@H](C)CO)C[C@H]2C)cc1	88.1	.	-	-	-
C[C@H](CO)N1C[C@H](C)[C@@H](CN(C)Cc2ccc(C(F)(F)F)cc2)OCCCC[C@H](C)Oc2ccc(NS(=O)(=O)c3cccs3)cc2C1=O	-	.	-	-	-
N#C[C@@H]1[C@@H](c2ccccc2-c2ccccc2F)[C@H](CO)N1C(=O)C1CCOCC1	.	.	-	-	-
CCC(=O)N1C[C@H](C)[C@@H](OC)CN(C)C(=O)c2ccc(NC(=O)Nc3ccccc3)cc2OC[C@H]1C	-	.	124.1	-	-
Cn1cnc([N+](=O)[O-])c1Sc1ncnc2nc[nH]c12	.	-	-	-	-
COc1ccc(S(=O)(=O)N2CCCN(CC(=O)Nc3ccccc3F)CC2)cc1	-	-	-	-	-
O=[N+]([O-])c1cc(Cl)ccc1Sc1cccc2cccnc12	-	-	-	-	-
Cc1cccc2cc(COC(=O)c3ccccc3)c(=O)[nH]c12	-	-	.	.	-
C[C@@H]1CN([C@@H](C)CO)C(=O)Cc2cc(NC(=O)C3CC3)ccc2O[C@H]1CN(C)Cc1ccc(Oc2ccccc2)cc1	74	.	-	-	-
COc1cc(S(=O)(=O)Nc2ccc(C)cc2)ccc1N=Cc1c(C)c(C#N)c(=O)n(C)c1O	.	-	80	-	-
CCCNC(=O)C[C@@H]1C[C@@H]2c3cc(NS(=O)(=O)c4cccc(OC)c4)ccc3O[C@@H]2[C@H](CO)O1	-	.	-	-	-
C[C@@H]1CN([C@@H](C)CO)C(=O)Cc2cc(NC(=O)Nc3cccc4ccccc34)ccc2O[C@@H]1CN(C)S(=O)(=O)c1ccccc1	-	.	-	-	-
COc1ccc(C(=O)N2CCc3cc(OC)c(OC)cc3C2)cc1OC	122.2	-	.	.	-
O=C(Cc1ccccn1)NCC[C@@H]1CC[C@@H](NC(=O)Nc2ccc(C(F)(F)F)cc2)[C@@H](CO)O1	-	.	-	-	45
CCC(=O)N(C)C[C@H]1Oc2ncc(-c3ccc(C(=O)N(C)C)cc3)cc2C(=O)N([C@@H](C)CO)C[C@@H]1C	-	.	-	-	-
Cn1ncc(C#N)c1/N=C/N1CCCCCC1	-	-	.	.	-
COc1ccc2c3c(n(C)c2c1)[C@H](CO)N(C)CC31CCN(C(=O)NC(C)C)CC1	.	.	-	-	-
CC1=C(C(=O)OCc2ccc3c(c2)OCO3)C(c2ccccc2)NC(=O)N1 (stereo not drawn)	-	-	.	.	55.5
O=C(CCCN1C(=O)/C(=C/c2ccco2)SC1=S)Nc1cccc(C(=O)O)c1	.	-	-	31.7	.
CC(C)NC(=O)N(C)C[C@@H]1OCCCC[C@H](C)Oc2ccc(NS(=O)(=O)c3ccccc3)cc2C(=O)N([C@@H](C)CO)C[C@@H]1C	.	.	-	-	-
O=C(C[C@H]1C[C@@H]2c3cc(NC(=O)C4CCOCC4)ccc3O[C@@H]2[C@H](CO)O1)NCCN1CCCCC1	-	.	115	-	-
COc1ccc(-c2n[nH]c(C)c2-c2cc(OC)ccc2O)cc1	134.0	-	.	.	-
COc1ccc(C)cc1NC(=O)CC1COc2ccccc2O1 (stereo not drawn)	-	-	-	-	-
COc1cccc(-c2ccc([C@H]3[C@H]4CN(C(=O)c5ccc(F)cc5)CCCCN4[C@H]3CO)cc2)c1	-	.	-	-	-
SMILES	Statin myotox sup	Rtt109 HAT inh	S100A4 MyoIIA	ERAP1 inh	PGC1a acetyl inh
CC(C)NC(=O)Nc1ccc2c(c1)CC(=O)N([C@H](C)CO)C[C@H](C)[C@@H](CN(C)C(=O)Nc1ccc3c(c1)OCO3)O2	-	.	-	-	-
O=C(OCc1nc2ccccc2s1)c1ccccc1O	.	-	-	-	-
CCn1nc(NC(=O)C(C)C)c2cc3cccc(C)c3nc21	-	-	-	-	-
COc1cccc(-c2ccc([C@@H]3[C@H](CO)N4CCCCN(C(=O)c5ccc(F)cc5)C[C@@H]34)cc2)c1	-	.	112.9	-	-
O=C(NCC[C@@H]1CC[C@@H](NS(=O)(=O)Cc2ccccc2)[C@H](CO)O1)C1CCOCC1	-	.	-	-	-
COc1cccc(C#Cc2ccc3c(c2)O[C@H](CN(C)C)[C@@H](C)CN([C@H](C)CO)S3(=O)=O)c1	-	.	-	-	-
COc1ccc(S(=O)(=O)Nc2ccc3c(c2)C(=O)N([C@H](C)CO)C[C@H](C)[C@H](CN(C)Cc2ccc(Cl)c(Cl)c2)OCCCC[C@@H](C)O3)cc1	79	.	.	.	-
O=C(C[C@@H]1C[C@H]2c3cc(NS(=O)(=O)c4ccccc4)ccc3O[C@H]2[C@@H](CO)O1)N1CCOCC1	-	.	111	-	-
